From ChEMBL document CHEMBL2311278, “Novel fluorescent cephalosporins: synthesis, antimicrobial activity and photodynamic inactivation of antibiotic resistant bacteria” (2013)
Calls of active or inactive are those of the source. The calls are words filed in the database; no cut-off is given here.

Experiments:
Klebsiella pneumoniae [1] = assay: Photodynamic inactivation of Klebsiella pneumoniae ATCC 700603 assessed as lethality at 6 uM after overnight incubation by traditional surface plating method in presence of 126 J/cm 2 white light irradiation; format: functional
Outline: (§1)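 Mixed 1:1 with compound and kept in the dark at 37 °C for 30 min with shaking, then exposed to filtered xenon white light (400–800 nm, 350 mW/cm²). Cells diluted in PBS, ~10⁴ CFU/mL plated on LB agar and grown overnight at 37 °C. Treated-and-irradiated CFU divided by untreated, unirradiated CFU; triplicate. Dark controls had no irradiation.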

Staphylococcus aureus [2] = assay: Binding affinity to methicillin-resistant Staphylococcus aureus MRSA2 assessed per 10^8 cells/ml at 5 uM after overnight incubation by fluorescence analysis; format: functional, organism-based
Outline: (§2)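 Incubated with compound, then pelleted, dissolved in 2% SDS, held at 4 °C overnight and sonicated 30 min. Fluorescence intensity compared with that of free compound (50 µM, or 5 µM for the more fluorescent analogue); expressed per 10⁸ cells/mL.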

Staphylococcus aureus [3] = assay: Binding affinity to methicillin-resistant Staphylococcus aureus MRSA1 assessed per 10^8 cells/ml at 5 uM after overnight incubation by fluorescence analysis; format: functional, organism-based; outline: as §2
[4] = system: Staphylococcus aureus ATCC 25923; assay: Binding affinity to Staphylococcus aureus ATCC 25923 assessed per 10^8 cells/ml at 5 uM after overnight incubation by fluorescence analysis
[5] = system: metallo-beta-lactamase CcrA (Bacteroides fragilis); assay: Activity at Bacteroides fragilis metallo-beta-lactamase CcrA expressed in Escherichia coli BL21 (DE3) by Michaelis-Menten equation analysis
Klebsiella pneumoniae [6] = assay: Antibacterial activity against Klebsiella pneumoniae ATCC 700603 after 24 hrs; format: functional; conditions: ATCC 700603, 24 h
Outline: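 Broth microdilution in Mueller-Hinton medium. A single LB-plate colony was grown in Mueller-Hinton broth at 35 °C for 2–6 h to 10⁸ CFU/mL by turbidimetry. Compounds were dissolved in ddH₂O and serially diluted in Mueller-Hinton medium from 256 downward. About 10⁶ CFU/mL bacteria were added, and plates were incubated at 37 °C for 24 h.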

Staphylococcus aureus [7] = assay: Antibacterial activity against methicillin-resistant Staphylococcus aureus MRSA1 after 24 hrs; format: functional; conditions: MRSA1, 24 h
Outline: (§3)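 Broth microdilution in Mueller–Hinton medium. Inocula grown from single colonies at 35 °C to 10⁸ CFU/mL by turbidimetry, then added at ~10⁶ CFU/mL to serial dilutions of compound starting at 256 µg/mL (stocks in ddH2O). Incubated 37 °C for 24 h.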

[8] = system: Staphylococcus aureus ATCC 25923; assay: Binding affinity to Staphylococcus aureus ATCC 25923 assessed per 10^8 cells/ml at 50 uM after overnight incubation by fluorescence analysis
Staphylococcus aureus [9] = assay: Binding affinity to methicillin-resistant Staphylococcus aureus MRSA2 assessed per 10^8 cells/ml at 50 uM after overnight incubation by fluorescence analysis; format: functional, organism-based; outline: as §2
Staphylococcus aureus [10] = assay: Antibacterial activity against methicillin-resistant Staphylococcus aureus MRSA2 after 24 hrs; format: functional; conditions: MRSA2, 24 h; outline: as §3
[11] = system: metallo-beta-lactamase L1 (Stenotrophomonas maltophilia); assay: Activity at Stenotrophomonas maltophilia metallo-beta-lactamase L1 expressed in Escherichia coli BL21 (DE3) by Michaelis-Menten equation analysis
Staphylococcus aureus [12] = assay: Binding affinity to methicillin-resistant Staphylococcus aureus MRSA1 assessed per 10^8 cells/ml at 50 uM after overnight incubation by fluorescence analysis; format: functional, organism-based; outline: as §2
[13] = Binding affinity to Klebsiella pneumoniae ATCC 700603 at 50 uM after overnight incubation by confocal image analysis
Klebsiella pneumoniae [14] = assay: Antibacterial activity against Klebsiella pneumoniae ATCC 700603 assessed as lethality at 10 uM after overnight incubation by traditional surface plating method; format: functional; outline: as §1
Staphylococcus aureus [15] = assay: Binding affinity to methicillin-resistant Staphylococcus aureus MRSA1 at 50 uM after overnight incubation by confocal image analysis; format: functional, organism-based
Outline: (§4)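 Incubated with 50 µM compound in the dark with shaking, washed twice in PBS and imaged by confocal fluorescence and differential interference contrast microscopy.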

Staphylococcus aureus [16] = assay: Binding affinity to methicillin-resistant Staphylococcus aureus MRSA2 at 50 uM after overnight incubation by confocal image analysis; format: functional, organism-based; outline: as §4
Klebsiella pneumoniae [17] = assay: Photodynamic inactivation of Klebsiella pneumoniae ATCC 700603 assessed as lethality at 6 uM after overnight incubation by traditional surface plating method in presence of 189 J/cm 2 white light irradiation; format: functional; outline: as §1
Klebsiella pneumoniae [18] = assay: Photodynamic inactivation of Klebsiella pneumoniae ATCC 700603 assessed as lethality at 10 uM after overnight incubation by traditional surface plating method in presence of 350 mW/cm2 white light irradiation; format: functional; outline: as §1

| Structure (SMILES) | Activity (Klebsiella pneumoniae [1]) | Km [5] [µM] | Vmax [5] [µM/s] | kcat [5] [s⁻¹] | MIC (Klebsiella pneumoniae [6]) [µg/mL] | MIC (Staphylococcus aureus [7]) [µg/mL] | Activity [8] [µM] | Activity (Staphylococcus aureus [9]) [µM] | MIC (Staphylococcus aureus [10]) [µg/mL] | Km [11] [µM] | Vmax [11] [µM/s] | kcat [11] [s⁻¹] | Activity (Staphylococcus aureus [12]) [µM] | further results |
| --- | --- | --- | --- | --- | --- | --- | --- | --- | --- | --- | --- | --- | --- | --- |
| O=C(O)c1cc2c(ccc3ccccc32)oc1=O | inactive | – | – | – | – | – | – | – | – | – | – | – | – | Activity (Staphylococcus aureus [2]): 0.033 µM; Activity (Staphylococcus aureus [3]): 0.03 µM; Activity [4]: 0.044 µM |
| O=C(Cc1cccs1)N[C@@H]1C(=O)N2C(C(=O)O)=C(CSc3ccc(NC(=O)c4cc5c(ccc6ccccc65)oc4=O)cc3)CS[C@H]12 | inactive | 24.4 | 0.604 | 121 | > 128 | > 128 | 6.59 | 2.95 | > 128 | 20.2 | 0.59 | 29.5 | 3.14 | – |
| O=C(Cc1cccs1)N[C@@H]1C(=O)N2C(C(=O)O)=C(CSc3ccc(NC(=O)c4cc5ccccc5oc4=O)cc3)CS[C@H]12 | 84% | 38.3 | 1.05 | 209 | > 128 | > 128 | 2.13 | 1.82 | > 128 | 6.02 | 0.471 | 23.5 | 2.15 | Activity [13]: Active; Activity (Klebsiella pneumoniae [14]): <5%; Activity (Staphylococcus aureus [15]): Active; Activity (Staphylococcus aureus [16]): Active; Activity (Klebsiella pneumoniae [17]): >95%; Activity (Klebsiella pneumoniae [18]): >65% |
| O=C(O)c1cc2ccccc2oc1=O | – | – | – | – | – | – | 0.68 | 0.81 | – | – | – | – | 0.71 | – |
